What is called Inhibition is the relative decrease from the control value, in per cent. The IC50 is the midpoint of a concentration-inhibition curve. By logP is commonly meant the decadic logarithm of the partition coefficient of the neutral form, usually between octanol and water.

Consider three compounds from ChEMBL document CHEMBL1125533, “Novel 1-(pyridylphenyl)-1-phenyl-2-imidazolylethanols with topical antiinflammatory activity” (J Med Chem, 1992).

Data set [1] deals with Mus musculus. The data set is described as follows: (§1) In vivo inhibitory activity against A-23187 ear edema at a dose of 100 ug/ear. It counts as functional. In short, it runs like this:
(§2)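 Topical mouse ear edema test at 100 µg/ear; the inflammogen is applied to one ear and the unchallenged ear serves as control. Mice are killed by cervical dislocation at set times, and 6 mm biopsy punches from each ear are weighed. Edema is the challenged-minus-unchallenged weight. Percent inhibition is [(C−T)/C]×100. Duplicate separate experiments, 10 animals per group; averages of two or more determinations.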

Data set [2] deals with Mus musculus. As to the kind of experiment: In vivo inhibitory activity against phorbol myristyl acetate (PMA) ear edema at a dose of 100 ug/ear. It counts as functional. In short, it runs like this: (§3)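 Mouse ear edema, topical: inflammation induced by PMA, A23187 or arachidonic acid on one ear, with the unchallenged ear as control. Mice were killed by cervical dislocation at set times after challenge, and 6 mm punches were weighed. Edema = challenged minus unchallenged punch weight. Percent inhibition = [(C−T)/C]×100 at 100 μg/ear. Duplicate separate experiments, 10 animals per group. Student's t test.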

Data set [3] concerns the target T1, Cyclooxygenase (Bos taurus, UniProt O62664+O62698).
T1 sequence (O62664 whole entry): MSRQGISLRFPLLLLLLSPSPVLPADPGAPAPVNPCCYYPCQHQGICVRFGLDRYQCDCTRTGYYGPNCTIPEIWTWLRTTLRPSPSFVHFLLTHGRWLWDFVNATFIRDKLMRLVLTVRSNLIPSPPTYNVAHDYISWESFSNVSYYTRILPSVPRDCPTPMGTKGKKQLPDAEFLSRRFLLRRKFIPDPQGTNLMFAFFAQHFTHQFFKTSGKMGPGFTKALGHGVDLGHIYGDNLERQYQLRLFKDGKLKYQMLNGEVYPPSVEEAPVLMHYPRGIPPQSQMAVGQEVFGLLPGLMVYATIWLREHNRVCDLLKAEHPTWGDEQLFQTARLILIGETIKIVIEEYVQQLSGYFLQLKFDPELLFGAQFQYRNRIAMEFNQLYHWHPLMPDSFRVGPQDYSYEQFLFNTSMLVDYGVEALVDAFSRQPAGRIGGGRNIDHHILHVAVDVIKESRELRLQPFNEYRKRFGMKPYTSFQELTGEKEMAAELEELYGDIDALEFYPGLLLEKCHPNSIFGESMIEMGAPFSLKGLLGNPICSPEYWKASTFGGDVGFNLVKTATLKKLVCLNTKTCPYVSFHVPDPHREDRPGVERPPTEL
T1 sequence (O62698 whole entry): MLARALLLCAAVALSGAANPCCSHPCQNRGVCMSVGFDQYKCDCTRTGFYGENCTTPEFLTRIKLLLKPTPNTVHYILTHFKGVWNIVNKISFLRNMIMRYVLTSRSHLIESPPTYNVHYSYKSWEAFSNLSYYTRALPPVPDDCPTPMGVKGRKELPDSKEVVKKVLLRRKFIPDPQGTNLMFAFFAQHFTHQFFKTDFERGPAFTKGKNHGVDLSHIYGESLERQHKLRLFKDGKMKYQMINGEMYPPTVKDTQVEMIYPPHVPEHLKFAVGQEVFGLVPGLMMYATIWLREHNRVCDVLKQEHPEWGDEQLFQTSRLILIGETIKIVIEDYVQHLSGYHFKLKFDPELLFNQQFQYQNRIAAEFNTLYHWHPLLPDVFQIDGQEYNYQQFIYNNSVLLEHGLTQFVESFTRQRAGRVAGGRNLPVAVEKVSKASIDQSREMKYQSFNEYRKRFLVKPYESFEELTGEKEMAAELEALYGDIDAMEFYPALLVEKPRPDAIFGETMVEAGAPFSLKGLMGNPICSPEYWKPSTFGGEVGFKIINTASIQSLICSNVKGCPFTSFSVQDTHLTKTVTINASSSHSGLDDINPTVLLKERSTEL
As to the kind of experiment: Inhibitory activity against Prostaglandin G/H synthase (bovine seminal vesicles). It counts as protein assay.

The test system of data set [4] is Mus musculus. As to the kind of experiment: (§4) In vivo inhibitory activity against arachidonic acid(AA) ear edema at a dose of 100 ug/ear. It counts as functional. In short, it runs like this:
as §2

The target of data set [5] is T2, Polyunsaturated fatty acid 5-lipoxygenase (Rattus norvegicus, UniProt P12527).
T2 sequence (P12527 whole entry): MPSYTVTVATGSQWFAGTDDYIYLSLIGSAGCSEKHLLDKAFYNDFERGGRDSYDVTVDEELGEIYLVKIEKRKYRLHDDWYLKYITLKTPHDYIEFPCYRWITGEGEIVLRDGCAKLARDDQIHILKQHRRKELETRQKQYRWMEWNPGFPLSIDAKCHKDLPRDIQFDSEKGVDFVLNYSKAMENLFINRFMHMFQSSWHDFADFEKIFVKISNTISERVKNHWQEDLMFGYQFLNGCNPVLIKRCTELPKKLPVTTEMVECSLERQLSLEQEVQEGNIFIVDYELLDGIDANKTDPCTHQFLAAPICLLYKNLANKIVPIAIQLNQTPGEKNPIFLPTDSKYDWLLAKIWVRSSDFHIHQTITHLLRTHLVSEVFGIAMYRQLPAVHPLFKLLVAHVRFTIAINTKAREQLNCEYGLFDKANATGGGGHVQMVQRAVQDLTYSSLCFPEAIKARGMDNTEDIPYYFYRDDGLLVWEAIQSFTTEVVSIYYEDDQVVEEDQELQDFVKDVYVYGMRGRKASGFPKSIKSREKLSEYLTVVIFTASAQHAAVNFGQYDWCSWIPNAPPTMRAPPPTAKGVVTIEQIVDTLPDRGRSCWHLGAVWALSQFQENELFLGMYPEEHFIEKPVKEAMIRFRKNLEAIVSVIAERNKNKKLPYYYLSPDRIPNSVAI
The data set is described as follows: Inhibitory activity against 5-lipoxygenase of RBL-1 cell line. It counts as cell-based.

The subject of data set [6] is Mus musculus. Described as §1. It counts as functional. In short, it runs like this: as §3
The source holds these as a separate data set.

Data set [7] in a line: Partition coefficient (logP). It counts as physicochemical. The conditions noted are these: octanol/water. An outline of the steps:
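log P estimated from reversed-phase HPLC retention time. Calibration curve built from shake-flask octanol/water log P values of eight pyridines. Log RT vs log P was linear.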

Data set [8] relates to Mus musculus. As to the kind of experiment: In vivo inhibitory activity in a phorbol myristyl acetate (PMA) ear edema model at a dose of 100 ug/ear. It counts as functional. In short, it runs like this: as §3
Data set [9] has as its system Mus musculus. Described as §4. It counts as functional. An outline of the steps:
as §3
This is another data set of the same source.

With `CC(=O)N1CCN(c2ccc(OCC3COC(Cn4ccnc4)(c4ccc(Cl)cc4Cl)O3)cc2)CC1` (centres undefined) [KETOCONAZOLE], the Inhibition in data set [1] came to 8%; in data set [4], 10%. In data set [2], the ED50 is listed as 34 ug ear-1. In addition, the figures for the concentration for half-maximal inhibition (IC50) in data set [3] and in data set [5] were above 750 µM and above 25 µM, respectively.
Turning to `Cc1ccc(C(O)(Cn2ccnc2)c2ccc(-c3ccncc3)cc2)cc1` (centres undefined), the ED50 is recorded as 13 ug ear-1 in data set [6] and 13.2 ug ear-1 in data set [2]. In addition, the IC50 is above 750 µM in data set [3] and above 25 µM in data set [5]. The same compound came in with a logP in data set [7] of 3.13. Besides, the Inhibition in data set [8] is listed as 62%; in data set [4], 16%.
`OC(Cn1ccnc1)(c1ccc(F)cc1)c1ccc(-c2ccncc2)cc1` (centres undefined): the ED50 is reported as 21 ug ear-1 in data set [6], 4.6 ug ear-1 in data set [2] and 543 ug ear-1 in [9]. Moreover, the IC50 in data set [3] is above 750 µM; in data set [5], above 25 µM. In data set [7], this compound had a logP of 2.47. In addition, the Inhibition in [8] was 72%.
